The subject of test [1] is Echinochloa crus-galli. The experiment in a line: Herbicidal activity against Echinochloa crus-galli (barnyard grass) assessed as inhibition of fresh plant weight at 600 g/ha using postemergence protocol measured […] under green house conditions. The format is functional. As to conditions: post-emergence. The method, boiled down: (§1)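 Weed seedlings at one-leaf-and-one-stem stage sprayed post-emergence with test solution at 750, 600, 300, 150 or 75 g/ha. Aboveground fresh weight determined 24 days after treatment; percent inhibition calculated relative to controls. Two replicates per treatment.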

In test [2] the test system is Brassica rapa subsp. oleifera. The experiment in a line: Herbicidal activity against Brassica rapa subsp. oleifera assessed as inhibition of fresh plant weight at 600 g/ha using postemergence protocol measured after 24 days under green house conditions. As to conditions: post-emergence.
For test [3], the system named is Spirodela polyrhiza. As to the kind of experiment: Inhibition of chlorophyll in Spirodela polyrhiza fronds at 10 ug/mL using light intensity of 45 uE/m2/s measured after 7 days. The format is functional. As to conditions: 168 h. In outline: (§2)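 Giant duckweed assay. Compound in DMF dropped onto filter paper, solvent evaporated 15 min, paper placed in flask with 15 mL fresh medium and shaken >10 min. 10 fronds inoculated per flask and grown 7 days at 23-26 °C, 16 h light/8 h dark, ca. 45 µE m^-2 s^-1. DMF plus medium served as control. Chl extracted in 96% ethanol overnight at 4 °C; OD read at 665 and 649 nm; content expressed as percent of control.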

Test [4] relates to Digitaria. The experiment in a line: Herbicidal activity against Digitaria adscendens assessed as inhibition of fresh plant weight at 600 g/ha using preemergence protocol […] under green house conditions. The conditions noted are these: in Digitaria adscendens, pre-emergence. Type of test: functional. In outline:
(§3)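 Pre-emergence treatment. Aboveground fresh weight measured 24 days later; percent inhibition calculated against controls. Two replicates per treatment.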

Test [5] concerns Amaranthus retroflexus. As to the kind of experiment: Herbicidal activity against Amaranthus retroflexus assessed as inhibition of fresh plant weight at 600 g/ha using postemergence protocol measured after 24 days under green house conditions. As to conditions: post-emergence.
Test [6] concerns Amaranthus retroflexus. As to the kind of experiment: Herbicidal activity against Amaranthus retroflexus assessed as inhibition of fresh plant weight at 600 g/ha using preemergence protocol measured […] under green house conditions. The format is functional. The conditions noted are these: pre-emergence. In outline: as §3
The subject of test [7] is Digitaria. As to the kind of experiment: Herbicidal activity against Digitaria adscendens assessed as inhibition of fresh plant weight at 600 g/ha using postemergence protocol […] under green house conditions. The format is functional. The conditions noted are these: in Digitaria adscendens, post-emergence. The method, boiled down: as §1
The subject of test [8] is Echinochloa crus-galli. The experiment in a line: Herbicidal activity against Echinochloa crus-galli (barnyard grass) assessed as inhibition of fresh plant weight at 600 g/ha using preemergence protocol […] under green house conditions. The format is functional. The conditions noted are these: pre-emergence. The method, boiled down:
as §3

In test [9] the test system is Brassica rapa subsp. oleifera. The experiment in a line: Herbicidal activity against Brassica rapa subsp. oleifera assessed as inhibition of fresh plant weight at 600 g/ha using preemergence protocol measured […] under green house conditions. The format is functional. The conditions noted are these: pre-emergence. The method, boiled down: as §3
For test [10], the system named is Spirodela polyrhiza. The experiment in a line: Inhibition of chlorophyll in Spirodela polyrhiza fronds at 1 ug/mL using light intensity of 45 uE/m2/s measured after 7 days. Type of test: functional. As to conditions: 168 h. The method, boiled down: as §2
Test [11] has as its system Brassica rapa subsp. oleifera. The experiment in a line: Herbicidal activity against Brassica rapa subsp. oleifera assessed as inhibition of fresh plant weight at 150 g/ha using postemergence protocol measured after 24 days under green house conditions. As to conditions: post-emergence.
For test [12], the system named is Brassica rapa subsp. oleifera. The experiment in a line: Herbicidal activity against Brassica rapa subsp. oleifera assessed as inhibition of fresh plant weight at 750 g/ha using postemergence protocol measured after 24 days under green house conditions. As to conditions: post-emergence.
Test [13] has as its system Digitaria. As to the kind of experiment: Herbicidal activity against Digitaria adscendens assessed as inhibition of fresh plant weight at 750 g/ha using postemergence protocol measured after 24 days under green house conditions. The conditions noted are these: in Digitaria adscendens, post-emergence.
The subject of test [14] is Amaranthus retroflexus. As to the kind of experiment: Herbicidal activity against Amaranthus retroflexus assessed as inhibition of fresh plant weight at 750 g/ha using postemergence protocol measured after 24 days under green house conditions. As to conditions: post-emergence.
Test [15] concerns Amaranthus retroflexus. As to the kind of experiment: Herbicidal activity against Amaranthus retroflexus assessed as inhibition of fresh plant weight at 300 g/ha using postemergence protocol measured after 24 days under green house conditions. As to conditions: post-emergence.
In test [16] the test system is Brassica rapa subsp. oleifera. As to the kind of experiment: Herbicidal activity against Brassica rapa subsp. oleifera assessed as inhibition of fresh plant weight at 300 g/ha using postemergence protocol measured after 24 days under green house conditions. The conditions noted are these: post-emergence.
The test system of test [17] is Amaranthus retroflexus. The experiment in a line: Herbicidal activity against Amaranthus retroflexus assessed as inhibition of fresh plant weight at 150 g/ha using postemergence protocol measured after 24 days under green house conditions. As to conditions: post-emergence.
Test [18] has as its system Amaranthus retroflexus. As to the kind of experiment: Herbicidal activity against Amaranthus retroflexus assessed as inhibition of fresh plant weight at 75 g/ha using postemergence protocol measured after 24 days under green house conditions. The conditions noted are these: post-emergence.
Test [19] deals with Digitaria. As to the kind of experiment: Herbicidal activity against Digitaria adscendens assessed as inhibition of fresh plant weight at 750 g/ha using preemergence protocol measured after 24 days under green house conditions. As to conditions: in Digitaria adscendens, pre-emergence.
Test [20] deals with Echinochloa crus-galli. The experiment in a line: Herbicidal activity against Echinochloa crus-galli (barnyard grass) assessed as inhibition of fresh plant weight at 750 g/ha using postemergence protocol measured after 24 days under green house conditions. As to conditions: post-emergence.
For test [21], the system named is Amaranthus retroflexus. As to the kind of experiment: Herbicidal activity against Amaranthus retroflexus assessed as inhibition of fresh plant weight at 750 g/ha using preemergence protocol measured after 24 days under green house conditions. The conditions noted are these: pre-emergence.
Test [22] relates to Brassica rapa subsp. oleifera. The experiment in a line: Herbicidal activity against Brassica rapa subsp. oleifera assessed as inhibition of fresh plant weight at 750 g/ha using preemergence protocol measured after 24 days under green house conditions. The conditions noted are these: pre-emergence.
Test [23] relates to Echinochloa crus-galli. As to the kind of experiment: Herbicidal activity against Echinochloa crus-galli (barnyard grass) assessed as inhibition of fresh plant weight at 750 g/ha using preemergence protocol measured after 24 days under green house conditions. As to conditions: pre-emergence.
Test [24] has as its system Brassica rapa subsp. oleifera. The experiment in a line: Herbicidal activity against Brassica rapa subsp. oleifera assessed as inhibition of fresh plant weight at 75 g/ha using postemergence protocol measured after 24 days under green house conditions. As to conditions: post-emergence.

Structures are written as SMILES.

Take `CCOC(=O)n1nc(C)cc(-c2cccc(C(F)(F)F)c2)c1=O`: the inhibition at 600 g/ha in the test on Echinochloa crus-galli [1] amounted to 0%; in [2] it was 55%; with Digitaria [4], 100%; in the test on Amaranthus retroflexus [5], 61%; with Amaranthus retroflexus [6], 100%; in the test with Digitaria [7] it was 13%. Moreover, the inhibition at 600 g/ha was found to be 46% in the test on Echinochloa crus-galli [8] and 87% in test [9]. In the test on Spirodela polyrhiza [3], this compound registered an inhibition at 10 µg/mL of 100%.

As for `CCCn1nc(C)cc(-c2cccc(C(F)(F)F)c2)c1=O`, the inhibition at 600 g/ha with Echinochloa crus-galli [1] was 5%; in [2] it was 6%; with Digitaria [4], 100%; in the test with Amaranthus retroflexus [5] it was 28%; in the test on Amaranthus retroflexus [6], 51%; with Digitaria [7], 19%. Moreover, the values for the inhibition at 600 g/ha (in the test on Echinochloa crus-galli [8]; in test [9]) were 82% and 61%, respectively. Moreover, the inhibition at 10 µg/mL with Spirodela polyrhiza [3] is 90%.

Compound `O=C(Nc1ccc(F)cc1F)c1cccnc1Oc1cccc(C(F)(F)F)c1` [DIFLUFENICAN] yielded an inhibition at 1 µg/mL in the test on Spirodela polyrhiza [10] of 90%. Moreover, the inhibition at 150 g/ha worked out at 88% in [11] and 70% with Amaranthus retroflexus [17]. Also, the results for the inhibition at 600 g/ha (in test [2]; in the test with Amaranthus retroflexus [5]) were 98% and 100%, respectively. The compound further displayed an inhibition at 10 µg/mL in the test with Spirodela polyrhiza [3] of 94%. In addition, the inhibition at 750 g/ha was determined as 98% in test [12]; 83% with Digitaria [13]; 100% in the test with Amaranthus retroflexus [14]; 100% in the test with Digitaria [19]; 67% in the test on Echinochloa crus-galli [20]; 90% in the test on Amaranthus retroflexus [21]. Moreover, the inhibition at 750 g/ha is 71% in test [22] and 94% in the test on Echinochloa crus-galli [23]. The values for the inhibition at 300 g/ha (with Amaranthus retroflexus [15]; in test [16]) were 74% and 94%, respectively. Also, the inhibition at 75 g/ha turned out to be 41% with Amaranthus retroflexus [18] and 44% in test [24].

The term inhibition denotes the relative decrease from the control value, in per cent.
